High-throughput results (PubChem)
Hits are enriched below; roughly 3.6% of the tested compounds scored in any of these assays.
T cruzi inh – inhibitors of intracellular T. cruzi growth, primary screen, luminescence, NIH3T3 host cells | AID 1885, 2009 | 1.4% of 300,000 active | inhibition, % (no concentration beside the values) | T. cruzi beta-gal in NIH3T3, 90 h;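 active means mean inhibition across valid replicates above about 55%, limit read from the data; inconclusive means mean below that limit but half or more replicates reach it; inactive means mean below it, under half of replicates reach it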;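 further: signal also drops with host cell toxicity which is not excluded here; 0% = plate median of DMSO wells and 100% = zero luminescence signal; higher percent means less beta-gal luminescence so fewer parasites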
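Assay system: NIH/3T3 fibroblasts plus reporter T. cruzi. Amount: NIH/3T3 cells, 5,000 per well. Buffer or medium: DMEM, 2% fetal bovine serum. Doses: compound pinned at 50 nL/well, DMSO. Schedule: ≥90 h infection period, 3 h prior cell attachment. Signal: luminescent β-galactosidase signal after 60 min lysis. Read-out: parasite load inhibition, %.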
CSC inhib – cancer stem cell viability inhibitors, primary screen, luminescence; cancer stem cell-like cells viability; inhibition, % at 7.5 µM; 1.1% of 300,000 active; in the data active means inhibition above about 75%; inconclusive means no clear call, values can overlap the other calls; tested in HMLE shEcad cells
SKKanGAS inh – S. pyogenes SKKanGAS growth inhibitors in kanamycin, primary screen, streptokinase expression inhibitor project, SKKanGAS strain, BacTiter-Glo luminescence | 1.3% of 300,000 active | AID 1662, 2009 | 6 h | inhibition, % at 7.5 µM;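 active means mean replicate score, as percent of positive control median, at least 50; inconclusive means mean below 50 but one replicate at or above 50; inactive means mean and every replicate below 50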;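 further: strain carries kanamycin resistance gene driven by streptokinase promoter and grows in 40 µg/ml kanamycin; loss of luminescence reflects streptokinase promoter inhibition or plain growth inhibition; 0% = median of DMSO wells and 100% = positive control at its reference dose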
PfHsp90 set2 – growth inhibition of PfHsp90-expressing yeast, primary screen, antimalarial PfHsp90 inhibitor project, S. cerevisiae, BacTiter-Glo luminescence, single point, set 2; BacTiter-Glo ATP, 48 h; yeast lacking PDR1 and PDR3 efflux regulators; inhibition, % at 9.4 µM; 0.32% of 310,000 active;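 active means every replicate shows inhibition above about 80%, whatever the replicate mean, limit read from the data; inconclusive means mean inhibition reaches the set limit but some replicate falls short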;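 further: 0% = DMSO neutral controls and 100% = 20 µM radicicol positive controls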
Beta cell apopt – inhibitors of cytokine-induced beta cell apoptosis, primary screen, luminescence. INS-1E cytokine-induced death, ATP luminescence, 48 h; percent of positive-control rescue, neutral wells zero. 0.8% of 300,000 active. protection from apoptosis, % (test concentration not listed);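 active means Every replicate reaches about 75%, or at least half do and their mean reaches it too, limit read from the data; inconclusive means At least half of replicates reach the limit but their mean does not; inactive means Under half of replicates reach the limit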;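 further: 0% = cytokine-treated negative control wells and 100% = positive control rescue; higher means more ATP so stronger rescue from cytokine killing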
HIF activator – HIF pathway transcriptional activators, primary screen, cell-based, U2OS HRE-luciferase, luminescence | U2OS HRE-luciferase reporter; normalized: DMSO 0%, desferrioxamine 100% | activation, % at 7.5 µM (by protocol) | 0.32% of 300,000 active | AID 1910, 2009;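 active means mean activation of at least 10% of the iron chelator positive control signal, with at least half of replicates also reaching 10%; inconclusive means mean and replicate majority disagree about reaching 10%; inactive means mean and most replicates under 10%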
* marks the source's active call; other numbers are inactive results; ! = a repeat was not active.

`N/C(Cc1ccc(Cl)c(Cl)c1)=N\OC(=O)c1ccc(Br)o1` gave T cruzi inh 2, CSC inhib 9, SKKanGAS inh -8, PfHsp90 set2 95*, Beta cell apopt -8 and HIF activator 0.
For Cc1ncc(CN2CCCC(C(=O)Nc3ccc(-c4cccc(F)c4)cc3)C2)cn1 (centres undefined) the results were T cruzi inh 19, CSC inhib 25, SKKanGAS inh -2, PfHsp90 set2 -20, Beta cell apopt -1 and HIF activator 1.
CC(C)c1ccccc1NC(=O)CNCCc1ccc(C(F)(F)F)cc1 was read as T cruzi inh 19, CSC inhib 3, SKKanGAS inh 4, PfHsp90 set2 24, Beta cell apopt -19 and HIF activator -1.
Screening O=C1c2ccc(-c3ccc(F)cc3OCc3ccccc3)cc2S(=O)(=O)c2cccc(C(=O)N3CCCC3)c21 returned CSC inhib -2, PfHsp90 set2 -3 and Beta cell apopt 2.
Screening Cc1cc(OCCOCCN2CCCC2)ccc1C(C)C returned T cruzi inh 57*, CSC inhib 35, SKKanGAS inh -1, PfHsp90 set2 5, Beta cell apopt -3 and HIF activator -1.
Screening CC(C)(C)C(=O)NCC12C=CC(O1)C1C(=O)N(c3ccccc3)C(=O)C12 (centres undefined) returned T cruzi inh -4, CSC inhib -2, SKKanGAS inh -2, PfHsp90 set2 104* and Beta cell apopt -2.
Screening O=C(Nc1ccc(Oc2cccc(C(F)(F)F)c2)nc1)c1ccco1 returned T cruzi inh 10, CSC inhib 13, SKKanGAS inh 7, PfHsp90 set2 12, Beta cell apopt 3 and HIF activator -1.
CN1CCN(CCOC2Cc3ccccc3Sc3ccc(Cl)cc32)CC1 (centres undefined) was read as T cruzi inh 39, CSC inhib -6, SKKanGAS inh -3, PfHsp90 set2 17, Beta cell apopt -2 and HIF activator 0.
Screening O=C(CSC1CCCCC1)N1CCN(c2ccccc2)CC1 returned T cruzi inh -8, CSC inhib -11, SKKanGAS inh 12, PfHsp90 set2 -3, Beta cell apopt 2 and HIF activator 1.
`Cn1c(SCc2ccccc2Cl)nc2ccccc21` gave T cruzi inh -3, CSC inhib 3, SKKanGAS inh 17, PfHsp90 set2 -4, Beta cell apopt -1 and HIF activator 2.
Cc1cccc(-n2c(C)cc(/C=N/n3cnnc3)c2C)c1 was read as T cruzi inh 8, CSC inhib -8, SKKanGAS inh 7, PfHsp90 set2 -8, Beta cell apopt 111* and HIF activator 0.
Screening COc1ccc(-c2[nH]ncc2N=Nc2cc(C)cc(C)c2)cc1 returned T cruzi inh 40, CSC inhib 7, SKKanGAS inh inconclusive, PfHsp90 set2 -15, Beta cell apopt 18 and HIF activator 2.
`CCN1CCN(c2ccc(S(=O)(=O)N3CCOCC3)cc2NC(=O)c2ccc(OCC(C)C)cc2)CC1` gave PfHsp90 set2 -6.
CCSC(=Nc1ccccc1)N1CCOCC1 was read as T cruzi inh 4, CSC inhib -12, SKKanGAS inh -6, Beta cell apopt -7 and HIF activator 0.
Screening C/C(=N/Nc1ccc(C(=O)c2c(C)cc3ccccn23)cc1[N+](=O)[O-])c1ccc(O)cc1 returned PfHsp90 set2 -41.
Screening O=C(N/N=C/c1ccccc1O)c1cccc2ccccc12 returned T cruzi inh 11, SKKanGAS inh 106*, PfHsp90 set2 -15 and HIF activator 8.
Screening Cn1nccc1C(=O)Oc1cccc(/C=N/NC(=O)c2ccccc2O)c1 returned T cruzi inh 6, CSC inhib 4, SKKanGAS inh -10, PfHsp90 set2 -5, Beta cell apopt 2 and HIF activator 1.
`CCn1c(C)c(C)c2cc(C(=O)Nc3cccc(Cl)c3)ccc21` gave T cruzi inh 44, CSC inhib 81*, SKKanGAS inh 7, PfHsp90 set2 -11, Beta cell apopt 4 and HIF activator 3.
Cc1ccc(C2=NS(=O)(=O)N(C)C(C(=O)NC3CCCC3)=C2)cc1 was read as T cruzi inh 1, CSC inhib -5, SKKanGAS inh 5, PfHsp90 set2 11, Beta cell apopt 3 and HIF activator 31*.
`CC(=O)Nc1cccc(OCCCNC(=O)C2CCC2)c1` gave T cruzi inh -17, CSC inhib -5, SKKanGAS inh -5, PfHsp90 set2 -16, Beta cell apopt -2 and HIF activator 0.
For CCc1nn(CCCC(=O)NCc2ccccc2Br)c(=O)c2cc3occc3n12 the results were T cruzi inh 8, CSC inhib -7, SKKanGAS inh 59*, PfHsp90 set2 17, Beta cell apopt 1 and HIF activator -1.
Cc1ccccc1-c1cc(C(=O)Nc2sc(C)c(C)c2C(N)=O)c2ccccc2n1 was read as T cruzi inh 19, SKKanGAS inh 47, PfHsp90 set2 -13, Beta cell apopt 93* and HIF activator 0.
O=C(c1ccc(Cn2c(=S)[nH]c3ccc(N4CCOCC4)cc3c2=O)cc1)N1CCN(c2ccc(F)cc2)CC1 was read as T cruzi inh 85*, CSC inhib 40, SKKanGAS inh 23, PfHsp90 set2 -9, Beta cell apopt -8 and HIF activator 4.
`Cc1cc(C(=O)N/N=C/c2c(C)nn(-c3ccccc3)c2C)n[nH]1` gave T cruzi inh -33, CSC inhib 3, SKKanGAS inh -3, PfHsp90 set2 -16, Beta cell apopt -5 and HIF activator 1.
CN=C(Nc1cc(Cl)ccc1Cl)SC1CC(=O)N(c2ccc(C(=O)OC)cc2)C1=O (centres undefined) was read as T cruzi inh 16, CSC inhib 7, SKKanGAS inh 52*, Beta cell apopt 7 and HIF activator 0.
`C(=N\Nc1nc2ccccc2[nH]1)/c1ccc2ncccc2c1` gave T cruzi inh 35, CSC inhib 79*, SKKanGAS inh -7, PfHsp90 set2 19 and HIF activator -3.
`COc1ccc(C)cc1NC(=O)CNC(C)C(=O)Nc1cc(Cl)ccc1Cl` (centres undefined) gave T cruzi inh 4, CSC inhib -1, SKKanGAS inh 4, PfHsp90 set2 -35, Beta cell apopt -2 and HIF activator 0.
Screening O=[N+]([O-])c1ccc(O)c2cccnc12 returned T cruzi inh 2, CSC inhib 1, SKKanGAS inh -19, PfHsp90 set2 -7, Beta cell apopt -1 and HIF activator 0.
`CN(c1ccccc1)c1nc(N)c([N+](=O)[O-])c(Nc2ccccc2F)n1` gave T cruzi inh 37, CSC inhib 16, SKKanGAS inh 29, PfHsp90 set2 11, Beta cell apopt -8 and HIF activator 2.
Screening CCOC(=O)c1nc(N/N=C/c2ccccc2)sc1Br returned T cruzi inh 0, CSC inhib 0, SKKanGAS inh 7, PfHsp90 set2 -35 and HIF activator 1.
